In ChEMBL document CHEMBL1123191, “Allergenic alpha-methylene-gamma-butyrolactones. Study of the capacity of beta-acetoxy- and beta-hydroxy-alpha-methylene-gamma-butyrolactones to induce allergic contact dermatitis in guinea pigs” (1986) one finds Sensitized animals and Average skin reaction data, which are given here for six molecules.

The species named for assay [1] is Cavia porcellus. Put plainly: Compound was measured for open epicutaneous test on sensitized guinea pig after sensitization of compound (4-Hydroxy-3-methylene-1-oxa-spiro[4.5]decan-2-one). The format is functional. An outline of the steps: (§1)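 Female Albino Himalayan spotted guinea pigs (300-500 g) sensitized by FCAT: hapten emulsified in Freund's complete adjuvant, 0.1 mL intradermal in shaved nuchal region, three injections on alternate days. After 2-week rest, 25 μL of 2% lactone in CH2Cl2 (others at same molar concentration) applied to 2-cm² area of shaved flank. Read at 24 h, scale 0-3.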

For assay [2], the species on record is Cavia porcellus. Briefly: Compound was measured for open epicutaneous test on sensitized guinea pig after sensitization of compound (3-Methylene-1-oxa-spiro[4.5]decan-2-one). The class given is functional. An outline of the steps:
as §1

For assay [3], the species on record is Cavia porcellus. Briefly: Compound was measured for open epicutaneous test on sensitized guinea pig after sensitization of compound (Acetic acid 4-methylene-5-oxo-tetrahydro-furan-3-yl ester). The format is functional. An outline of the steps: as §1
Assay [4] is filed under the species Cavia porcellus. Briefly: Compound was measured for open epicutaneous test on sensitized guinea pig after sensitization of compound (3-Methylene-1-oxa-spiro[4.5]decan-2-one) average skin reaction. The format is functional. The method, boiled down:
as §1

Assay [5] is filed under the species Cavia porcellus. Briefly: Compound was measured for open epicutaneous test on sensitized guinea pig after sensitization of compound (4-Hydroxy-3-methylene-dihydro-furan-2-one) average skin reaction. The format is functional. An outline of the steps:
as §1

The species entered for assay [6] is Cavia porcellus. Briefly: Compound was measured for open epicutaneous test on sensitized guinea pig after sensitization of compound (4-Hydroxy-3-methylene-1-oxa-spiro[4.5]decan-2-one). average skin reaction. The format is functional. The method, boiled down:
as §1

For assay [7], the species on record is Cavia porcellus. Briefly: Compound was measured for open epicutaneous test on sensitized guinea pig after sensitization of compound (4-Hydroxy-3-methylene-dihydro-furan-2-one). The class given is functional. An outline of the steps: as §1
The species named for assay [8] is Cavia porcellus. Briefly: Compound was measured for open epicutaneous test on sensitized guinea pig after sensitization of compound (Acetic acid 4-methylene-5-oxo-tetrahydro-furan-3-yl ester) average skin reaction. The format is functional. An outline of the steps: as §1
Assay [9] is filed under the species Cavia porcellus. Briefly: Compound was measured for open epicutaneous test on sensitized guinea pig after sensitization of compound 1a.
The species named for assay [10] is Cavia porcellus. Briefly: Compound was measured for open epicutaneous test on sensitized guinea pig after sensitization of compound (Acetic acid 3-methylene-2-oxo-1-oxa-spiro[4.5]dec-4-yl ester). The class given is functional. The method, boiled down: as §1
The species named for assay [11] is Cavia porcellus. Briefly: Compound was measured for open epicutaneous test on sensitized guinea pig after sensitization of compound itself. The class given is functional. An outline of the steps:
as §1

`C=C1C(=O)OC2(CCCCC2)[C@@H]1OC(C)=O`: the Sensitized animals in assay [1] was 6; in assay [2] it was 6; in assay [3], 0; in assay [7] it was 0; in assay [10], 6; in assay [11] it was 6. In addition, the Average skin reaction in [4] worked out at 1.7; in assay [5], 0; in [6], 1.8; in assay [8], 0; in [9], 0; in assay [10], 3.
Regarding `C=C1C(=O)OC2(CCCCC2)[C@@H]1O`, the Sensitized animals is 6 in assay [1]; 6 in assay [2]; 0 in assay [3]; 0 in [7]; 6 in assay [10]; 0 in assay [11]. In addition, the Average skin reaction is 0.4 in assay [4]; 0 in [5]; 0.7 in assay [6]; 0 in [8]; 0 in assay [9]; 0.5 in assay [10].
As to `C=C1C(=O)OC[C@@H]1OC(C)=O`, the Sensitized animals in [1] was determined as 0; in [2] it was 0; in assay [3] it was 6; in assay [7], 4; in [10], 0; in assay [11], 6. The Average skin reaction in [4] is given as 0; in assay [5], 0.3; in assay [6] it was 0; in assay [8], 0.8; in assay [9], 0.4; in assay [10] it was 0.
Turning to `C=C1CCOC1=O` [TULIPALINE A], the Sensitized animals in [1] came to 0; in assay [2], 0; in assay [3], 6; in [7], 6; in [10], 0; in assay [11] it was 6. In addition, the Average skin reaction is listed as 0 in assay [4]; 1.1 in assay [5]; 0 in assay [6]; 1.1 in [8]; 2 in assay [9]; 0 in assay [10].
Consider `C=C1C(=O)OC[C@@H]1O`, for which the Sensitized animals is 0 in assay [1]; 0 in assay [2]; 6 in [3]; 6 in [7]; 0 in [10]; 6 in [11].
For the molecule `C=C1CC2(CCCCC2)OC1=O`, the Sensitized animals in [1] worked out at 6; in assay [2], 6; in [3], 0; in [7], 0; in [10], 6; in assay [11], 0. In addition, the Average skin reaction in assay [4] was 1.2; in assay [5], 0; in assay [6], 1.7; in assay [8], 0; in assay [9], 0; in assay [10], 0.8.
